pIC50, pKd: −log10 of the molar value. Several values for one entry are separate records, joined by “and”; a condition that tells them apart may be missing. Equal entries are not always repeated. Where a SMILES comes first, the peptide text is derived from it. The star is where a group is joined. X1 = O=C(ON1C(=O)CCC1=O)c1cccc(-c2c3ccc(=O)cc-3oc3cc(O)ccc23)c1C(=O)*

Data set [1] deals with T1, E3 ubiquitin-protein ligase XIAP (Homo sapiens, UniProt P98170). In words: Compound was tested for inhibitory activity towards XIAP BIR3 protein.
For data set [2], the target named is T1, E3 ubiquitin-protein ligase XIAP. In words: Dissociation constant for XIAP BIR3 protein in FP-based binding assay.
Data set [3] has the same target. In words: Dissociation constant for XIAP BIR3 protein using different binding assay.
The subject of data set [4] is Jurkat. In words: Inhibitory concentration of compound against Jurkat-Vec cells. The data set is classed as functional, cell-based. Particulars: Homo sapiens. The gist of the method:
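Stably vector-transfected Jurkat T cells kept in RPMI 1640 with 10% fetal calf serum and 1 µg/mL puromycin; growth read by WST-1 as for prostate lines: 5000 cells/well, triplicate concentrations, 4–5 days, absorbance 450/650 nm versus vehicle control, IC50 from sigmoid fit.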

Data set [5] concerns PC-3. In words: Compound was tested for inhibition of PC-3 prostate cancer cells. It is filed as functional, cell-based. Particulars: Homo sapiens. Summed up: (§1)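 WST-1 growth assay: 5000 cells/well in medium with 10% FBS, serial compound concentrations in triplicate for 4–5 days (five days per legend); WST-1 added 1–3 h at 37 °C, absorbance 450 nm corrected at 650 nm. Growth as % of vehicle-control absorbance; IC50 by sigmoid curve fit; experiment repeated three times.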

The subject of data set [6] is PC-3. In words: Percent of PC-3 cells stained for activated caspase-9 after incubation with 20 uM of compound for 42h. It is filed as functional, Homo sapiens. Summed up:
(§2)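 PC-3 cells seeded 1 × 10^6 per well, exposed to compound or DMSO vehicle for 42 h; parallel control had pan-caspase inhibitor Z-VAD-FMK added 5 min before compound. Cells in complete medium labeled with Red-LEHD-FMK 0.5 h at 37 °C, 5% CO2, washed; active caspase-9 scored by flow cytometry in PI channel as % positive cells.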

For data set [7], the system named is PC-3. In words: Activation of caspase-9 by embelin in PC-3 prostate cancer cells at a concentration of 20 uM. The data set is classed as functional, Homo sapiens. The gist of the method:
as §2

For data set [8], the system named is PC-3. In words: Percent of PC-3 cells underwent apoptosis after incubation with 25 uM of compound for 48 hr. It is filed as functional, Homo sapiens. Summed up:
(§3)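 PC-3 cells, 1 × 10^6 per well, treated in triplicate with compound for 48 h, trypsinized, PBS-washed, stained with Annexin V-FITC plus propidium iodide; flow cytometry, reported as % Annexin V-FITC-positive apoptotic cells; three separate experiments.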

Data set [9] deals with Jurkat. In words: Induction of apoptosis by etoposide in Jurkat vec cells at a dose of 2.5 uM for 72 h. It is filed as functional, Homo sapiens. Summed up: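 Stably vector-transfected Jurkat cells exposed to etoposide 2.5 µM for 72 h in the cell growth assay; reported as % of cells killed.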
The next data set relates to WI-38 5000. In words: Selectivity in normal human fibroblast cell line, WI-38 cells. The data set is classed as functional, cell-based. Summed up: as §1
Data set [10] deals with PC-3. In words: Percent of PC-3 cells underwent apoptosis after incubation with 50 uM of compound for 48 hr. The data set is classed as functional, Homo sapiens. Summed up:
as §3

The subject of data set [11] is PC-3. In words: Activation of caspase-9 by embelin in PC-3 prostate cancer cells at a concentration of 40 uM. It is filed as functional, Homo sapiens. Summed up:
as §2

For data set [12], the system named is PrEC. In words: Selectivity in normal human prostate epithelial cells (PrEC). It is filed as functional, cell-based. Summed up:
as §1

The test system of data set [13] is PC-3. In words: Percent of PC-3 cells stained for activated caspase-9 after incubation with 40 uM of compound for 42h. The data set is classed as functional, Homo sapiens. The gist of the method:
as §2

For data set [14], the system named is PC-3. In words: Induction of apoptosis by embelin in PC-3 prostate cancer cells at a concentration of 50 uM for 48 h. It is filed as functional, Homo sapiens. The gist of the method:
as §3

The subject of data set [15] is PrEC. In words: Inhibitory concentration of compound against growth of PrEC cells in vitro. It is filed as functional, cell-based. Particulars: Homo sapiens. The gist of the method:
as §1

For data set [16], the system named is PC-3. In words: Inhibitory concentration of compound against growth of PC-3 cells in vitro. The settings on record: Homo sapiens. The data set is classed as functional, cell-based. Summed up: as §1
Data set [17] deals with PC-3. In words: Induction of apoptosis by embelin in PC-3 prostate cancer cells at a concentration of 25 uM for 48 h. The data set is classed as functional, Homo sapiens. Summed up:
as §3

Data set [18] relates to LNCaP. In words: Inhibitory concentration of compound against growth of LNCaP cells in vitro. Particulars: Homo sapiens. It is filed as functional, cell-based. Summed up: as §1
Data set [19] has as its system LNCaP. In words: Compound was tested for inhibition of LnCap prostate cancer cells. The settings on record: Homo sapiens. The data set is classed as functional, cell-based. The gist of the method:
as §1

The next data set relates to WI-38. In words: Inhibitory concentration of compound against growth of WI-38 cells in vitro. Particulars: Homo sapiens. The data set is classed as functional, cell-based. Summed up: as §1
Data set [20] relates to Jurkat. In words: Percent of Jurkat-Vec cells killed after 72 hr of 2.5 uM of compound administration. Particulars: human. It is filed as cell-based. The gist of the method: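 Jurkat T cells stably carrying empty vector, kept in RPMI 1640 with 10% fetal calf serum and 1 µg/mL puromycin at 37 °C, 5% CO2. Cell growth assay at 5000 cells/well in 10% FBS medium, drug added in triplicate for 72 h. WST-1 then added for 1-3 h at 37 °C. Absorbance read at 450 nm, corrected at 650 nm, and compared with vehicle-control wells.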

Data set [21] relates to Jurkat. In words: Percent of Jurkat-XIAP cells killed after 72 hr of 10 uM of compound administration. Particulars: human.
Data set [22] deals with Jurkat. In words: Percent of Jurkat-XIAP cells killed after 72 hr of 2.5 uM of compound administration. Particulars: human.

T1 sequence (P98170 whole entry): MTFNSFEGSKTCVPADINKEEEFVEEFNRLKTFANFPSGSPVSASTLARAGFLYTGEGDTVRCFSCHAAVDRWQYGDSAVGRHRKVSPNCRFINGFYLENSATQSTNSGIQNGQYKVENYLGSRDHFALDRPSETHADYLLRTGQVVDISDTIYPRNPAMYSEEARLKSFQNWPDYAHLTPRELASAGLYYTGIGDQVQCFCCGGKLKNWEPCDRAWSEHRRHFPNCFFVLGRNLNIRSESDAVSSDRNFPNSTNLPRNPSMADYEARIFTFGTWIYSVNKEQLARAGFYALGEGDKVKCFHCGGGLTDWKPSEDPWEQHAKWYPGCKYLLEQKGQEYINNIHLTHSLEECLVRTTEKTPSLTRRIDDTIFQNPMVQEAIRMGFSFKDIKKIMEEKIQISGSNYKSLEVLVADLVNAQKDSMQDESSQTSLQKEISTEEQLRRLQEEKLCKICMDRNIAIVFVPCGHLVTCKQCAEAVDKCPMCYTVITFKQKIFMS

Usually pIC50 stands for −log10 of the IC50, conventionally taken in molar units. Read a high pIC50 as a low IC50. The compound `C[C@H](N)C(=O)N[C@@H](CCCNC(=N)N)C(=O)N1CCC[C@H]1C(=O)N[C@@H](Cc1ccccc1)C(=O)N[C@@H](C)C(=O)N[C@@H](CCC(N)=O)C(=O)N[C@@H](CCCCNC(=O)c1c(C(=O)ON2C(=O)CCC2=O)cccc1-c1c2ccc(=O)cc-2oc2cc(O)ccc12)C(=O)O` (H-ARPFAQK(X1)-OH) had a pIC50 in data set [1] of 6.24.
The pKd is the negative decadic logarithm of the Kd, by convention in mol/L. Higher therefore signals a low Kd. Consider `C[C@H](N)C(=O)N[C@@H](CCCNC(=N)N)C(=O)N1CCC[C@H]1C(=O)N[C@@H](Cc1ccccc1)C(=O)N[C@@H](C)C(=O)N[C@@H](CCC(N)=O)C(=O)N[C@@H](CCCCN)C(=O)O` (H-ARPFAQK-OH), for which the pKd in data set [2] was 7.42; in [3], 7.70.
Take `CCCCCCCCCCCC1=C(O)C(=O)C=C(O)C1=O` [EMBELIN]: the pIC50 is 4.70 in the data set with Jurkat [4]; 5.43 in the data set with PC-3 [5]; 4.71 with WI-38 5000; 5.39 in data set [1]; 4.70 in the data set on PrEC [12]; 4.70 in the data set on PrEC [15]. Moreover, the pIC50 in the data set on PC-3 [16] is 5.43; with LNCaP [18], 5.24; in the data set on LNCaP [19], 5.24; in the data set with WI-38 it was 4.71. Also, the Staining with PC-3 [6] was 33%; in the data set with PC-3 [13] it was 62.1%. The Induction was 33% with PC-3 [7]; 94.3% and 59% with Jurkat [9]; 62.1% with PC-3 [11]; 75% in the data set with PC-3 [14]; 30% in the data set on PC-3 [17]. Besides, the Apoptosis in the data set on PC-3 [8] amounted to 30%; in the data set with PC-3 [10] it was 75%.
As to `COc1cc([C@@H]2c3cc4c(cc3[C@@H](O[C@@H]3O[C@@H]5CO[C@@H](C)O[C@H]5[C@H](O)[C@H]3O)[C@H]3COC(=O)[C@H]23)OCO4)cc(OC)c1O` [ETOPOSIDE], the Death in the data set with Jurkat [20] is recorded as 94.3%; with Jurkat [21], 85%; in the data set on Jurkat [22], 59%.

(Values after ChEMBL document CHEMBL1148304, “Discovery of embelin as a cell-permeable, small-molecular weight inhibitor of XIAP through structure-based computational screening of a traditional herbal medicine three-dimensional structure database” (J Med Chem, 2004).)
